The source made the active and inactive calls. The calls are words filed in the database; no cut-off is given here. Non-standard residues stand in square brackets, D forms with d. Residues, ends and D or L forms follow the SMILES beside them. pGlu = O=C1CC[C@@H](C(=O)O)N1

Experimental findings from ChEMBL document CHEMBL3244155, “Inhibitory analogues of the luteinizing hormone-releasing hormone having D-aromatic residues in positions 2 and 6 and variation in position 3” (1978) are described below.

The target of assay [1] is T1, Gonadotropin-releasing hormone receptor (Rattus norvegicus) (UniProt P30969).
T1 sequence (whole entry): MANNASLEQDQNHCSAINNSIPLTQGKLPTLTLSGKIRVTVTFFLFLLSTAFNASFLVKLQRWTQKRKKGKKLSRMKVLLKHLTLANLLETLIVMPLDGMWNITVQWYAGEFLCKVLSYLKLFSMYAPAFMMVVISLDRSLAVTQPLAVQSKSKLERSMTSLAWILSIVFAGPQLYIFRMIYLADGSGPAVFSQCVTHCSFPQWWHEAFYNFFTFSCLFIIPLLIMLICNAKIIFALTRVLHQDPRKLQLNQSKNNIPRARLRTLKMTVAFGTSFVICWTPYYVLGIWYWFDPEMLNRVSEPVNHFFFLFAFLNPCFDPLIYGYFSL
As to the kind of experiment: Agonist activity at LH-RH receptor in Sprague-Dawley rat pituitary gland assessed as change in FSH release at 100 ug/ml measured for 6 hrs by RIA. The method, boiled down: (§1)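 Two pituitaries from 20-day-old female Sprague-Dawley rats incubated 6 h at 37 °C in 1 mL lactated Ringer's with shaking. Medium removed hourly and replaced. Analogue alone added at hours 3–6. LH and FSH measured by RIA, expressed as ng/mL of medium against LH-LER-1240-2 and NIAMDD rat FSH RP-1 standards. Change reported with SEM.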

In assay [2] the target is T1, Gonadotropin-releasing hormone receptor (Rattus norvegicus). As to the kind of experiment: Agonist activity at LH-RH receptor in Sprague-Dawley rat pituitary gland assessed as change in LH release at 100 ug/ml measured for 6 hrs by RIA. The method, boiled down: as §1
Assay [3] shares this target. As to the kind of experiment: Antagonist activity at LH-RH receptor in Sprague-Dawley rat pituitary gland assessed as change in LHRH-stimulated FSH release at 0.1 ug/ml preincubated for 4 hrs followed by LH-RH addition at 5th and 6th hr 5 mins post compound addition and measured for 6 hrs by RIA. The gist of the method: (§2)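 Pituitaries from 20-day-old female Sprague-Dawley rats, two per 1 mL lactated Ringer's, shaken 6 h at 37 °C with medium changed each hour. Analogue added at hours 3–6. LH-RH 0.6 ng/mL medium added 5 min after peptide at hours 5 and 6. LH and FSH measured by RIA against rat standards. Change in ng/mL with SEM and p values.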

Assay [4] relates to Rattus norvegicus. As to the kind of experiment: Antiovulatory activity in rat assessed as inhibition of ovulation at 750 ug, sc relative to vehicle-treated control. The class given is functional. The gist of the method: (§3)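 Rats with 4-day cycles given one sc injection of analogue in corn oil on proestrus, between 12 and 12:30 p.m. Controls received 0.3 mL corn oil. Ova shed were counted on estrus. Percent of rats with ovulation inhibited was recorded, with ova per ovulating rat ± SEM.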

Assay [5] concerns the target T1, Gonadotropin-releasing hormone receptor (Rattus norvegicus). As to the kind of experiment: Antagonist activity at LH-RH receptor in Sprague-Dawley rat pituitary gland assessed as change in LHRH-stimulated LH release at 10 ug/ml preincubated for 4 hrs followed by LH-RH addition at 5th and 6th hr 5 mins post compound addition and measured for 6 hrs by RIA. The gist of the method:
as §2

Assay [6] has the same target. As to the kind of experiment: Antagonist activity at LH-RH receptor in Sprague-Dawley rat pituitary gland assessed as change in LHRH-stimulated FSH release at 10 ug/ml preincubated for 4 hrs followed by LH-RH addition at 5th and 6th hr 5 mins post compound addition and measured for 6 hrs by RIA. The gist of the method: as §2
The target is the same in assay [7]. As to the kind of experiment: Antagonist activity at LH-RH receptor in Sprague-Dawley rat pituitary gland assessed as change in LHRH-stimulated LH release at 0.1 ug/ml preincubated for 4 hrs followed by LH-RH addition at 5th and 6th hr 5 mins post compound addition and measured for 6 hrs by RIA. The gist of the method:
as §2

Assay [8] shares this target. As to the kind of experiment: Antagonist activity at LH-RH receptor in Sprague-Dawley rat pituitary gland assessed as change in LHRH-stimulated FSH release at 100 ug/ml preincubated for 4 hrs followed by LH-RH addition at 5th and 6th hr 5 mins post compound addition and measured for 6 hrs by RIA. The gist of the method: as §2
For assay [9] the target is unchanged. As to the kind of experiment: Antagonist activity at LH-RH receptor in Sprague-Dawley rat pituitary gland assessed as change in LHRH-stimulated LH release at 1 ug/ml preincubated for 4 hrs followed by LH-RH addition at 5th and 6th hr 5 mins post compound addition and measured for 6 hrs by RIA. The method, boiled down: as §2
Assay [10] has the same target. As to the kind of experiment: Antagonist activity at LH-RH receptor in Sprague-Dawley rat pituitary gland assessed as change in LHRH-stimulated FSH release at 1 ug/ml preincubated for 4 hrs followed by LH-RH addition at 5th and 6th hr 5 mins post compound addition and measured for 6 hrs by RIA. The method, boiled down: as §2
Assay [11] has the same target. As to the kind of experiment: Antagonist activity at LH-RH receptor in Sprague-Dawley rat pituitary gland assessed as change in LHRH-stimulated LH release at 100 ug/ml preincubated for 4 hrs followed by LH-RH addition at 5th and 6th hr 5 mins post compound addition and measured for 6 hrs by RIA. The method, boiled down:
as §2

The test system of assay [12] is Rattus norvegicus. As to the kind of experiment: Antiovulatory activity in rat assessed as inhibition of ovulation at 1500 ug, sc relative to vehicle-treated control. The class given is functional. The method, boiled down: as §3
The subject of assay [13] is Rattus norvegicus. As to the kind of experiment: Antiovulatory activity in rat assessed as inhibition of ovulation at 375 ug, sc relative to vehicle-treated control. The class given is functional. The gist of the method:
as §3

Take `CC(C)C[C@H](NC(=O)[C@@H](Cc1ccccc1)NC(=O)[C@H](Cc1ccc(O)cc1)NC(=O)[C@H](CO)NC(=O)CN(C)C(=O)[C@@H](Cc1ccccc1)NC(=O)[C@@H]1CCC(=O)N1)C(=O)N[C@@H](CCCNC(=N)N)C(=O)N1CCC[C@H]1C(=O)NCC(N)=O`: the outcome in assay [1] and in assay [2] was inactive. The Activity in assay [3] is 4590 ng/mL; in assay [5] it was 22 ng/mL; in assay [6], 518 ng/mL; in assay [7] it was 339 ng/mL; in assay [8] it was 321 ng/mL; in [9], 127 ng/mL. Moreover, the Activity stood at 3450 ng/mL in assay [10] and 13 ng/mL in [11]. Moreover, the “inhibition (INH)” value in [4] is 50%.

Take `CC(C)C[C@H](NC(=O)[C@@H](Cc1c[nH]c2ccccc12)NC(=O)[C@H](Cc1ccc(O)cc1)NC(=O)[C@H](CO)NC(=O)[C@@H](NC(=O)[C@@H](Cc1ccccc1)NC(=O)[C@@H]1CCC(=O)N1)C(C)C)C(=O)N[C@@H](CCCNC(=N)N)C(=O)N1CCC[C@H]1C(=O)NCC(N)=O`: the outcome in assay [1] and in [2] was inactive. The Activity was 3010 ng/mL in assay [3]; 44 ng/mL in [7]; 110 ng/mL in [8]; -32 ng/mL in assay [9]; -1140 ng/mL in [10]; 7 ng/mL in assay [11]. For the same molecule, the entries for the “inhibition (INH)” value in assay [4] and in [12] were 16% and 60%, respectively.

For the molecule `CC(C)C[C@H](NC(=O)[C@@H](Cc1c[nH]c2ccccc12)NC(=O)[C@H](Cc1ccc(O)cc1)NC(=O)[C@H](CO)NC(=O)[C@@H](Cc1ccccc1)NC(=O)[C@@H](Cc1ccccc1)NC(=O)[C@@H]1CCC(=O)N1)C(=O)N[C@@H](CCCNC(=N)N)C(=O)N1CCC[C@H]1C(=O)NCC(N)=O`, the outcome in assay [1] and in assay [2] was inactive. Besides, the Activity in assay [3] is 2120 ng/mL; in assay [7] it was 97 ng/mL; in [8] it was -814 ng/mL; in [9] it was 39 ng/mL; in [10] it was 70 ng/mL; in assay [11], 10 ng/mL. The “inhibition (INH)” value in assay [4] was determined as 40%.

With `CC(C)C[C@H](NC(=O)[C@@H](Cc1ccccc1)NC(=O)[C@H](Cc1ccc(O)cc1)NC(=O)[C@H](CO)NC(=O)[C@H](CCCNC(=N)N)NC(=O)[C@@H](Cc1ccccc1)NC(=O)[C@@H]1CCC(=O)N1)C(=O)N[C@@H](CCCNC(=N)N)C(=O)N1CCC[C@H]1C(=O)NCC(N)=O`, the result in assay [1] and in [2] was inactive. Moreover, the Activity is 5390 ng/mL in assay [3]; 34 ng/mL in [5]; 380 ng/mL in assay [6]; 276 ng/mL in assay [7]; -133 ng/mL in [8]; 51 ng/mL in assay [9]. The figures for the Activity in assay [10] and in [11] were 1390 ng/mL and 18 ng/mL, respectively. The “inhibition (INH)” value in [4] is 40%.

With `CC[C@H](C)[C@H](NC(=O)[C@@H](Cc1ccccc1)NC(=O)[C@@H]1CCC(=O)N1)C(=O)N[C@@H](CO)C(=O)N[C@@H](Cc1ccc(O)cc1)C(=O)N[C@H](Cc1c[nH]c2ccccc12)C(=O)N[C@@H](CC(C)C)C(=O)N[C@@H](CCCNC(=N)N)C(=O)N1CCC[C@H]1C(=O)NCC(N)=O`, the result in assay [1] and in assay [2] was inactive. Further, the Activity in assay [3] is 2310 ng/mL; in [7], 143 ng/mL; in assay [8] it was 645 ng/mL; in [9], 21 ng/mL; in assay [10], -348 ng/mL; in assay [11], 68 ng/mL. Moreover, the “inhibition (INH)” value in [4] is given as 0%.

Regarding `CC(C)C[C@H](NC(=O)[C@@H](Cc1ccccc1)NC(=O)[C@H](Cc1ccc(O)cc1)NC(=O)[C@H](CO)NC(=O)[C@@H]1CCCN1C(=O)[C@@H](Cc1ccccc1)NC(=O)[C@@H]1CCC(=O)N1)C(=O)N[C@@H](CCCNC(=N)N)C(=O)N1CCC[C@H]1C(=O)NCC(N)=O` ([pGlu][dF]PSY[dF]LRPG-NH2), the result in assay [1] and in assay [2] was inactive. Moreover, the Activity in assay [3] turned out to be 1380 ng/mL; in assay [7], 46 ng/mL; in [8], 179 ng/mL; in assay [9], 17 ng/mL; in [10], 280 ng/mL; in assay [11], 12 ng/mL. Besides, the “inhibition (INH)” value amounted to 100% in assay [4] and 20% in [13].

As to `CC(C)C[C@H](NC(=O)[C@@H](Cc1ccccc1)NC(=O)[C@H](Cc1ccc(O)cc1)NC(=O)[C@H](CO)NC(=O)[C@@H](NC(=O)[C@@H](Cc1ccccc1)NC(=O)[C@@H]1CCC(=O)N1)[C@@H](C)O)C(=O)N[C@@H](CCCNC(=N)N)C(=O)N1CCC[C@H]1C(=O)NCC(N)=O`, the result in assay [1] and in assay [2] was inactive. The Activity in assay [3] is 5470 ng/mL; in assay [5], 18 ng/mL; in [6] it was 751 ng/mL; in [7], 159 ng/mL; in assay [8], 379 ng/mL; in assay [9], 97 ng/mL. The Activity was determined as 2450 ng/mL in assay [10] and 16 ng/mL in assay [11]. Besides, the “inhibition (INH)” value in [4] is 0%.

For `CSCC[C@H](NC(=O)[C@@H](Cc1ccccc1)NC(=O)[C@@H]1CCC(=O)N1)C(=O)N[C@@H](CO)C(=O)N[C@@H](Cc1ccc(O)cc1)C(=O)N[C@H](Cc1c[nH]c2ccccc12)C(=O)N[C@@H](CC(C)C)C(=O)N[C@@H](CCCNC(=N)N)C(=O)N1CCC[C@H]1C(=O)NCC(N)=O`, the outcome in assay [1] and in assay [2] was inactive. The Activity in [3] was 3270 ng/mL; in assay [7], 77 ng/mL; in [8] it was -672 ng/mL; in assay [9], 52 ng/mL; in assay [10], -291 ng/mL; in assay [11], 10 ng/mL. For the same molecule, in [4], the “inhibition (INH)” value was 20%.
